# Screening results deposited in PubChem BioAssay by Sanford-Burnham Center for Chemical Genomics.
# Sampled rows, rich in hits. Any-hit rate of the full collection: about 1.3%.
# Diaphorase act: compounds boosting diaphorase resazurin reduction – biochemical, uHTS, resorufin fluorescence, counter-screen for diaphorase-coupled primary assays, primary screen; activation factor at 20 µM; Diaphorase/resazurin coupled assay, 16 min; hits give high values; 1 = vehicle wells, 0 = NADH-free wells; 0.005% of 190,000 active;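 active = diaphorase activity raised at least twofold by the compound at 20 µM; inactive = activation factor below 2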
#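 Material: Clostridium kluyveri diaphorase, purified enzyme; Quantity: enzyme 0.07 U/mL final; Medium: HEPES pH 7.4 buffer with MgCl2 and Tween 20; Dosing: single compound dose of 20 µM, 1% DMSO final; Schedule: 16 min reaction at room temperature; Measured by: red resorufin fluorescence at 544/590 nm excitation/emission.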
# Diaphorase inh: diaphorase inhibitors and chemical oxidizers, primary screen, counter-screen for diaphorase-coupled primary assays, biochemical, uHTS, resorufin fluorescence. diaphorase resazurin-to-resorufin fluorescence, NADH, 16 min; bacterial (C. kluyveri) enzyme, not human. inhibition, % at 20 µM. 0.69% of 190,000 active. AID 1217, 2008;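 active = primary screen inhibition at 20 µM above a set limit, cut at about 50% in these data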;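 also: plate controls were DMSO with full reaction for no effect and wells lacking NADH for full effect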
#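 Detection: fluorescence of resorufin formed from resazurin, Ex 544/Em 590 nm; test system: Clostridium kluyveri diaphorase enzyme; amount: 0.14 U/mL diaphorase, enzyme working solution; times: 16-min room-temperature incubation before reading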
# HKDC1 inhibitor: HKDC1 hexokinase inhibitors, primary screen, biochemical, fluorescence, uHTS | AID 493160, 2011 | recombinant HKDC1, G6PDH/diaphorase resazurin coupled fluorescence | Q2TB90 | 0.16% of 340,000 active | inhibition, % at 20 µM;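 active = inhibition above about 35% when tested at 20 µM, limit read from the data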;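 also: plate controls were DMSO wells with enzyme for no effect and DMSO wells lacking enzyme for full effect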
#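 Assay system: in-house recombinant HK5 (HKDC1) enzyme. Input: HKDC1 at 5 µg/mL. Medium: Tris pH 8.0 buffer with MgCl2, Tween-20, BSA, BME. Dosing: single 20 µM dose. Schedule: 90 min reaction incubation at room temperature, dark. Signal: resazurin-to-resorufin fluorescence via G6PDH and diaphorase coupling, 525/613 nm. Controls: DMSO-enzyme wells negative, buffer-substituted wells positive.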
# G6PDH counter: L. mesenteroides G6PDH inhibitors, counter-screen for G6PDH-coupled screening assays, biochemical, Leuconostoc mesenteroides enzyme | 0.12% of 200,000 active | inhibition, % at 5 µM | glucose-6-phosphate dehydrogenase [Leuconostoc mesenteroides] | AID 1020, 2008 | Purified L. mesenteroides G6PDH, diaphorase/resazurin coupled fluorescence, 45 min; in the data active = inhibition above about 50%
# PfG6PD inh: PfG6PD enzyme inhibitors, primary screen, biochemical, fluorescence intensity, uHTS; inhibition, % at 20 µM; 0.78% of 350,000 active; PfGluPho enzyme, NADPH resazurin-diaphorase fluorescence;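 active = inhibition reaching at least a set limit at 20 µM in the primary screen, cut at about 59% in these data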;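 also: 0% = DMSO wells with substrate and 100% = DMSO wells lacking glucose-6-phosphate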
# Starred values were filed as active, the others as inactive; nt = no result shown.
SMILES,Diaphorase act,Diaphorase inh,HKDC1 inhibitor,G6PDH counter,PfG6PD inh
Cc1c2cc(O)c(=O)cc-2oc2cc(O)c(O)cc12,0.2,80*,29,18,51
Cc1onc(-c2ccccc2)c1C(=O)N/N=C(\N)COc1ccc(Cl)cc1,0.9,14,-23,-11,-23
CCN1C[C@@H]2[C@@H]3C(=O)N(Cc4ccccc4)C(=O)[C@@H]3[C@](CC)(C(=O)OC)N2C1=NC,nt,nt,-7,nt,13
CC(C)c1cc(CNC(=O)c2ccc(OC3CCN(Cc4ccccn4)CC3)cc2)on1,nt,nt,5,nt,-15
O=C(O)c1cccc(NC2=C(Cl)C(=O)c3ccccc3C2=O)c1,0.8,25,-17,52*,-16
O=C(N/N=C/c1ccco1)c1cccc(N2Cc3ccccc3C2)c1,0.4,60*,11,12,17
COc1cc2[nH]c(=O)n(CCCC(=O)N3CC=C(c4ccccc4)CC3)c(=O)c2cc1OC,0.4,58*,2,5,22
COc1cc(CN2CCN(S(=O)(=O)c3ccc(NC(C)=O)cc3)CC2)cc(OC)c1O,0.6,43,8,52*,9
C#CCOCCOCCOCCNc1nc(N2CCN(C(=O)[C@H](CCCCN)n3cc(CCCC)nn3)CC2)nc(N2CCN(C(=O)[C@H](Cc3ccc(O)cc3)n3cc(CCO)nn3)CC2)n1,1.4,-40,5,6,76*
CCN(CC)CCCN1C=C2C(=O)C(C)(OC(=O)CCC(=O)OC)C(=O)C(Br)=C2C=C1c1ccc(OC)cc1 (centres undefined),nt,nt,19,nt,35
COc1ccc(C(=O)Nc2ccc(Cl)c(S(=O)(=O)Nc3ccccc3OC)c2)cc1,0.9,12,-4,-16,11
CCOc1ccc(C2C(C(=O)c3ccc(C)o3)=C(O)C(=O)N2CCN2CCOCC2)cc1OC (centres undefined),0.8,22,3,5,9
COc1cc(OC)cc(C(=O)N(CCCN2C(=O)c3cccc4cccc(c34)C2=O)c2cccc(OC)c2)c1,0.5,53*,12,-20,43
COC(=O)c1cc(=O)n(Cc2ccccc2)c(=NCc2ccccc2)s1,1,-4,nt,0,nt
O=C1C(Nc2ccccc2)=C(N2CCCCC2)C(=O)c2ccccc21,0.8,23,14,57*,26
COc1ccc(C(C(=O)NCC2CCCO2)N(Cc2ccccc2)C(=O)CNC(=O)c2ccco2)cc1OC (centres undefined),nt,nt,0,nt,-2
Clc1nssc1=Nc1ccccc1,1,0,-19,6,77*
CCO[C@@H]1OC(C(=O)Nc2ccccc2)=C[C@H](c2ccc(Br)cc2)[C@H]1CCCO,0.4,56*,3,12,16
CCOc1cc2nc3c4ccccc4n(C)c3nc2cc1OCC,1,3,12,2,2
CCCNC(=S)Nc1ccc2nc(-c3ccccn3)c(-c3ccccn3)nc2c1,0.5,52*,8,49,36
Cc1ccc2c(nc3s/c(=C\c4ccc(-c5ccccc5C(=O)O)o4)c(=O)n32)c1C,nt,nt,10,nt,25
COc1cc(CN2CCNC(=O)C2CC(=O)O)cc(OC)c1 (centres undefined),0.2,85*,-9,-1,-7
O=C(CCN1CCOCC1)NNC(=S)NC(=O)c1ccc(Br)cc1,0.3,66*,-13,-10,-11
O=[N+]([O-])c1cc(/C=N/n2c(-c3cccnc3)n[nH]c2=S)ccc1Cl,0.5,51*,0,2,25
CCOC(=O)C1=C(C)NC(=O)NC1c1c(C)nn(-c2ccccc2)c1Cl (centres undefined),0.5,52*,24,1,11
SMILES,Diaphorase act,Diaphorase inh,HKDC1 inhibitor,G6PDH counter,PfG6PD inh
N#CCSc1nnc(SCC#N)s1,nt,nt,0,nt,5
CC1CCCC(C)N1C(=O)COC(=O)CN1C(=O)c2ccccc2C1=O (centres undefined),nt,nt,-3,nt,-7
O=C1c2c(O)cc(O)cc2O[C@H](c2ccc(O)c(O)c2)[C@@H]1O,0.5,54*,nt,36,nt
O=[N+]([O-])c1ccccc1/C=C/C=N/n1c(-c2ccco2)n[nH]c1=S,0.2,81*,10,1,9
COC(=O)CCCC1=CC2=CC(=O)C(C)(OC(=O)c3cccs3)C(=O)C2=CN1c1ccc(OC)cc1 (centres undefined),nt,nt,19,nt,44
O=C1COc2ccc(C(=O)COC(=O)c3ncc(Cl)c(Cl)c3Cl)cc2N1,nt,nt,-1,nt,-4
CCCN(CC1CC1)c1nc(N)c2c(N)nc(OC)cc2c1C#N,0.5,52*,22,28,17
S=c1[nH]nc(-c2ccco2)n1/N=C/c1ccccn1,0.7,29,nt,-1,nt
CCOC(=O)c1nn(-c2ccc(F)cc2)c(=O)c2c(N)scc12,0.7,32,7,51*,23
COc1ccc(C(=O)C2CCCN(C(=O)COc3ccc(C(C)=O)cc3)C2)cc1F (centres undefined),0.3,70*,-3,14,6
CCOC(=O)c1c(NCC2CCCO2)c2ccccc2[nH]c1=O (centres undefined),1.1,-5,-7,4,10
COCC(C)N1C(=O)Cc2c1nc(N)c1c(N)nc(N3CCN(c4ccccc4F)CC3)c(C#N)c21 (centres undefined),0.4,60*,10,2,5
CCC(=O)OCc1cc(=O)oc2ccc3ccccc3c12,nt,nt,-2,nt,0
N#CC1(Nc2ccc(C(=O)O)cc2)CCCC1,nt,nt,6,nt,6
COC(=O)/C=C/c1ccccc1S(=O)(=O)N(Cc1ccccc1)Cc1ccco1,nt,nt,6,nt,43
Clc1ccccc1N=Nc1ccccn1,nt,nt,4,nt,91*
O=C(c1ccccc1)c1cc(Cl)ccc1N1C(=O)C=CC1=O,0.9,11,-4,7,112*
Cc1cc(-c2csc3nc[nH]c(=S)c23)cc(C)c1C,0.4,56*,6,-3,12
O=C(COC(=O)CCS(=O)(=O)c1ccc(Cl)cc1)Nc1ncc(Cl)cc1Cl,0.9,13,1,15,-11
CC(=O)NC(=S)c1c(N)n(Cc2ccccc2)c(=O)n(C)c1=O,0.6,42,nt,-2,nt
O=C(Nc1ccncc1)c1cc(-c2ccccc2)nc2ccccc12,nt,nt,nt,nt,12
COc1ccc([N+](=O)[O-])cc1NC(=O)CSCc1ccccc1,0.8,23,19,10,16
Cc1ccc(N=Cc2cccc(O)c2O)c(C)c1,0.3,67*,nt,54*,nt
